GalR3 antagonist = blocks the human galanin receptor 3; HEK293 GalR3-CNG cAMP membrane potential fluorescence; galR3 body fused to GalR1 C-terminus; inhibition, % at 3 µM; hit rate 0.44% among 360,000;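 active = inhibition above the screen-wide average plus 3 SD, cut at about 13% in these data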;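 also: forskolin and galanin both at EC90 stimulate the cells; cAMP rise reported by CNG channel membrane potential dye signal; 0% = forskolin plus galanin with DMSO and 100% = forskolin alone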
Target sequence (O60755 1-299 limits assumed): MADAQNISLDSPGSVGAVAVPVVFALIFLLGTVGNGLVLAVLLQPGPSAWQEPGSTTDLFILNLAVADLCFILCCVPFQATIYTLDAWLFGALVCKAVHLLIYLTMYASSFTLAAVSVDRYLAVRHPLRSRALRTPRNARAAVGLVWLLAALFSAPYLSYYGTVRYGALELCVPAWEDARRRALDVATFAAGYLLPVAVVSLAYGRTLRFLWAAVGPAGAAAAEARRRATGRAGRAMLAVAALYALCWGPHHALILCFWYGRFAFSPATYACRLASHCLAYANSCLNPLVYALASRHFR
Rin1 Abl inh = human Rin1-Abl interaction inhibition; P00519+Q13671; TR-FRET Rin1/Abl binding, biochemical; inhibition, % at 7.35 µM; hit rate 0.4% among 360,000; in the data active = inhibition above about 5%, passing the limit was not always enough
ASAP1 GAP inh = ASAP1 ArfGAP inhibition; hit rate 0.19% among 360,000; inhibition, % at 16.5 µM; AID 624377; Q9ULH1; ASAP1-stimulated ARF1 GTP hydrolysis, GDP FP detection; in the data active = inhibition above about 25%;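 also: 0% = vehicle with enzyme and substrate and 100% = no enzyme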
ARFGAP1 inh = rat ARFGAP1 inhibition | inhibition, % at 16.5 µM | Q62848 | Arfgap1-stimulated ARF1 GTP hydrolysis, GDP FP detection | hit rate 0.26% among 360,000;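 active = inhibition above a per-plate limit, mean inhibition of low control wells plus 3 SD, cut at about 25% in these data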;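 also: 0% = DMSO wells with enzyme and 100% = wells lacking Arfgap1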
Target sequence (Q62848 1-136 limits assumed): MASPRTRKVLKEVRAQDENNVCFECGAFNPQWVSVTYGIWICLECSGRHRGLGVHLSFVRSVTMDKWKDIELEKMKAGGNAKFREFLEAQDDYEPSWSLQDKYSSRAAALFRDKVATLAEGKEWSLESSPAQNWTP
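Material – truncated rat Arfgap1 GAP domain · Buffer or medium – HEPES-based buffer, pH 7.5 · Reagent – human ARF1(Δ1-17)-GTP substrate · Dosing – 16.5 µM single point, 1.26% DMSO · Schedule – GTP hydrolysis reaction 2 h at 25 °C · Technique – GDP detection by fluorescence polarization · Benchmarks – No-Arfgap1 wells (100%) versus DMSO full-reaction wells (0%) · Repeats – single replicate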
ARFGAP1 confirm = confirmation of rat ARFGAP1 inhibitors; shares compounds with ARFGAP1 inh; ARFGAP1-stimulated ARF1 GTP hydrolysis, GDP tracer FP; inhibition, % at 16.5 µM; hit rate 30% among 890; AID 651608;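 active = average inhibition over triplicates above the hit cutoff set in the earlier primary screen, cut at about 25% in these data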;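 also: 0% = Arfgap1 plus ARF1-GTP with DMSO and 100% = wells lacking Arfgap1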
GalR3 antag conf = GalR3 (human) antagonism, confirmation | shares compounds with GalR3 antagonist | HEK293 GalR3 CNG cAMP biosensor, membrane potential fluorescence; galR3 fused to GalR1 carboxy tail; challenged with forskolin and galanin at EC90 | inhibition, % at 3 µM | hit rate 59% among 1,600 | AID 652245;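 active = inhibition above the primary screen's cutoff, the mean inhibition of all screened compounds plus 3 SD, cut at about 13% in these data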;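 also: 0% = forskolin plus galanin and 100% = forskolin alone with DMSO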
CNG parental = acts as nonspecific agonist in parental HEK-CNG cells; shares compounds with GalR3 antagonist; AID 652268; activation, % at 3 µM; HEK293-CNG parental cells, cAMP membrane potential fluorescence; normalised: DMSO wells 0%, forskolin wells 100%; hit rate 10% among 1,600; in the data active = activation above about 1.3%
* marks the source's active call; other numbers are inactive results; x = not tested or not shown. Most compounds without a hit are left out; they make up all but 1.2% or so of the library.

SMILES	GalR3 antagonist	Rin1 Abl inh	ASAP1 GAP inh	ARFGAP1 inh	GalR3 antag conf	CNG parental	others
O=C(NCCO)c1nsnc1NCCCl	x	7.5	-6.2	1.5	28.4*	-0.2
CCOC(=O)[C@]12Cc3cc(C)ccc3[C@H]1N(C1CCCCC1)C(=O)c1ccccc12	34.2*	x	-2.2	-10.4	58.0*	1.1
CCOC(=O)[C@]12Cc3ccc(C)cc3[C@H]1N(C1CCCCC1)C(=O)c1ccccc12	5.7	x	4.0	2.8	x	x
OC12Oc3ccccc3C=C1N1CCC2CC1 (centres undefined)	-3.1	2.5	-5.0	24.8*	x	x	ARFGAP1 confirm=3.7
CC(C)(C)c1ccc(CSc2cnn(C(C)(C)C)c(=O)c2Cl)cc1	94.7*	4.9	6.3	-1.6	103.6*	1.0
CC(=O)OC1CC2OC3C=C(C)CCC3(C)C1(C)C21CO1 (centres undefined)	-6.1	1.0	2.9	6.1	x	x
COc1ccc(C(=O)NC(=S)N2C[C@H]3C[C@H](C2)c2cccc(=O)n2C3)cc1	-5.6	-3.4	2.9	34.5*	x	x	ARFGAP1 confirm=6.9
CCOC(=O)[C@]12Cc3cc(Cl)ccc3[C@H]1N(C1CCCCC1)C(=O)c1cc(OC)ccc12	19.7*	x	-6.2	-6.9	46.3*	4.3*
CC[C@]12CCN(CC3(O)CC3)C(Cc3ccc(O)cc31)C2(C)C	-2.0	x	9.6	10.1	x	x
COc1ccc(C(CC(=O)c2ccc3c(c2)OCO3)c2c(O)c3ccccc3oc2=O)cc1OC (centres undefined)	-2.6	3.8	0.9	-0.3	x	x
CC(NCC#Cc1ccccc1)C(O)c1ccccc1 (centres undefined)	16.0*	2.5	7.2	3.6	35.4*	0.9
COc1ccc(-n2nnnc2C(c2cc3ccccc3o2)N2CCC(n3c(=O)[nH]c4ccccc43)CC2)cc1 (centres undefined)	42.2*	4.7	2.6	6.8	26.9*	-0.4
C[C@]12CC[C@H]3C(CCC4(O)CC(O)CC[C@]34C=O)C1=CC[C@H]2c1ccc(=O)oc1 (some centres undefined)	16.7*	-2.7	9.5	-8.2	41.7*	2.7*
Clc1ccc(C(c2ccc(Cl)cc2)n2cc[n+](CC(OCc3ccc(Cl)cc3Cl)c3ccc(Cl)cc3Cl)c2)cc1 (centres undefined)	-1.7	-1.1	19.9	28.0*	x	x	ARFGAP1 confirm=81.4*
COc1ccc(C2=CC(c3ccc4c(c3)OCO4)c3c(c4ccccc4oc3=O)O2)cc1OC (centres undefined)	36.2*	3.0	8.5	-4.8	42.1*	0.8
Cc1ccccc1-n1c(O)c(/C=N/Nc2nc3c(c(=O)n(C)c(=O)n3C)n2C)c(=O)[nH]c1=S	1.9	-0.9	0.7	25.5*	x	x	ARFGAP1 confirm=4.4
Cc1nn(C)c(C)c1/C=C1/CC2C3CC=C4CC(O)CCC4(C)C3CCC2(C)C1=O (centres undefined)	14.0*	3.2	-2.1	11.5	30.5*	0.0
CN[C@H](C)[C@H](O)c1ccccc1	x	1.9	x	x	x	x
Cc1ccc(Cn2nc(C(=O)Nc3ccc(Br)cc3)cc2C)cc1	92.5*	5.4	-13.3	-5.0	104.0*	0.8
O=C(NCCN1CCC2(CC1)C(=O)NCN2c1ccccc1)c1ccccc1F	-4.0	x	-13.1	1.0	x	x
Cc1cc([N+](=O)[O-])c(Cl)cc1NC(=O)C(C)C	-1.5	-0.2	-7.2	-0.2	x	x
COC(=O)C1C(c2ccc(C)cc2)CC2CCC1N2C (centres undefined)	-2.4	x	-4.0	5.1	x	x
N#Cc1c(Br)n(C2OC(CO)C(O)C2O)c2ncnc(N)c12 (centres undefined)	-4.0	3.4	8.2	-13.0	x	x
CN(c1ccc(OCC(=O)N2CCN(C/C=C/c3ccccc3)CC2)cc1)S(=O)(=O)c1cccs1	-8.6	-1.6	-11.8	26.8*	x	x	ARFGAP1 confirm=4.1
COC(=O)C1=C(c2ccc(OC(F)(F)F)cc2)C[C@@H]2CC[C@H]1N2C(=O)NCc1ccco1	-6.4	x	4.2	4.2	x	x
SMILES	GalR3 antagonist	Rin1 Abl inh	ASAP1 GAP inh	ARFGAP1 inh	GalR3 antag conf	CNG parental	others
O=P(OCCCl)(OCCCl)OCCCl	0.6	x	-9.3	6.1	x	x
O=C(NCCN1CCC2(CC1)C(=O)NCN2c1ccccc1)c1ccc(Cl)cc1	-8.0	x	-6.6	-2.2	x	x
CCOC(=O)[C@]12Cc3cc(Cl)ccc3[C@H]1N(C)C(=O)c1cc(OC)ccc12	-6.3	x	-13.6	-16.2	x	x
Cc1cccc(-n2c(O)c(/C=N/Nc3nc4c(c(=O)n(C)c(=O)n4C)n3C)c(=O)[nH]c2=S)c1	1.0	-0.2	-3.7	0.4	x	x
O=C(c1ccccc1)N1Cc2cc(Br)ccc2-n2nncc2C1	-3.6	x	-3.1	-4.1	x	x
Cc1ccccc1C(=O)NCCN1CCC2(CC1)C(=O)NCN2c1ccccc1	-5.3	x	-2.2	6.0	x	x
CNc1cc(Cl)c2nonc2c1[N+](=O)[O-]	39.1*	1.7	-1.2	-1.5	31.3*	0.4
CCOC(=O)[C@]12Cc3ccc(C)cc3[C@H]1N(C1CCCCC1)C(=O)c1cc(OC)ccc12	16.0*	x	-2.5	5.8	45.3*	2.3*
NC(=O)c1cn(C2OC(CO)C(O)C2O)c2ncnc(N)c12 (centres undefined)	80.5*	3.1	7.2	-2.9	80.9*	0.2
COc1cccc(-c2ccc3c(c2)C2c4cnnn4-c4ccccc4C(=O)N2CC3)c1 (centres undefined)	-5.4	x	6.1	-7.8	x	x
NC(=O)c1c(Br)n(C2OC(CO)C(O)C2O)c2ncnc(N)c12 (centres undefined)	-3.4	4.4	-8.6	-9.9	x	x
N#Cc1cn(C2OC(CO)C(O)C2O)c2ncnc(N)c12 (centres undefined)	68.5*	3.0	-2.9	-2.2	76.3*	0.0

High-throughput results: PubChem, The Scripps Research Institute Molecular Screening Center
